{"source": "ChEMBL document CHEMBL5223167", "about": "“Synthesis of Novel Kidney-Type Glutaminase Allosteric Inhibitors Targeting the Critical Lys-320 Residue” (ACS Med Chem Lett, 2023)", "key": {"[1]": {"test": "Metabolic stability in mouse liver microsomes assessed as parent compound remaining measured for 2 hrs by HPLC analysis", "assay_type": "ADME, Microsome", "settings": "read-out: Stability", "how_it_was_run": "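Compound is incubated with mouse liver microsomes for 2 h. The parent level remaining is quantified by HPLC, with coumarin as the reference control.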"}, "[2]": {"test": "Half life in ICR mouse at […], iv measured for 24 hrs by HPLC analysis", "assay_type": "ADME, organism-based", "settings": "in vivo"}, "[3]": {"test": "Clearance in ICR mouse at […], iv measured for 24 hrs by HPLC analysis", "assay_type": "ADME, organism-based", "settings": "in vivo"}, "[4]": {"system": "HCT-116", "test": "Antiproliferative activity against human HCT-116 cells assessed as inhibition of cell growth by measuring fold improvement in IC50 incubated for 5 days by EZMTT assay relative to control", "assay_type": "functional", "settings": "time 5 day"}, "[5]": {"system": "H22", "test": "Antiproliferative activity against mouse H22 cells assessed as inhibition of cell growth by measuring fold improvement in IC50 incubated for 5 days by EZMTT assay relative to control", "assay_type": "functional", "settings": "time 5 day"}, "[6]": {"system": "HCT-116", "test": "Antiproliferative activity against human HCT-116 cells assessed as growth rate at 1 uM measured after 2 to 24 hrs by EZMTT assay (reference value: 100%)", "assay_type": "functional", "settings": "for growth at 1 µM: Homo sapiens, HCT-116, time 2-24 hrs, read-out: Activity"}, "[7]": {"system": "HCT-116", "test": "Antiproliferative activity against human HCT-116 cells assessed as growth rate at 3 uM measured after 2 to 24 hrs by EZMTT assay (reference value: 100%)", "assay_type": "functional", "settings": "for growth at 3 µM: Homo sapiens, HCT-116, time 2-24 hrs, read-out: Activity"}, "[8]": {"system": "HCT-116", "test": "Antiproliferative activity against human HCT-116 cells assessed as growth rate at 10 uM measured after 2 to 24 hrs by EZMTT assay (reference value: 100%)", "assay_type": "functional", "settings": "for growth at 10 µM: Homo sapiens, HCT-116, time 2-24 hrs, read-out: Activity"}, "[9]": {"system": "A549", "test": "Inhibition of colony formation in human A549 cells assessed as reduction in number and size of colonies incubated for 14 days by crystal violet staining based assay", "assay_type": "functional, cell-based", "settings": "dose 1-5 µM, time 14.0 day"}, "[10]": {"system": "A549", "test": "Induction of ROS production in human A549 cells at 5 to 10 uM incubated for 12 hrs by dichlorodihydro-fluorescein diacetate probe based fluorescence microscopic analysis", "assay_type": "functional, cell-based", "settings": "dose 5-10 µM"}, "[11]": {"biological_target": "T1, Glutaminase kidney isoform, mitochondrial (Homo sapiens, UniProt O94925)", "T1 sequence (O94925 whole entry)": "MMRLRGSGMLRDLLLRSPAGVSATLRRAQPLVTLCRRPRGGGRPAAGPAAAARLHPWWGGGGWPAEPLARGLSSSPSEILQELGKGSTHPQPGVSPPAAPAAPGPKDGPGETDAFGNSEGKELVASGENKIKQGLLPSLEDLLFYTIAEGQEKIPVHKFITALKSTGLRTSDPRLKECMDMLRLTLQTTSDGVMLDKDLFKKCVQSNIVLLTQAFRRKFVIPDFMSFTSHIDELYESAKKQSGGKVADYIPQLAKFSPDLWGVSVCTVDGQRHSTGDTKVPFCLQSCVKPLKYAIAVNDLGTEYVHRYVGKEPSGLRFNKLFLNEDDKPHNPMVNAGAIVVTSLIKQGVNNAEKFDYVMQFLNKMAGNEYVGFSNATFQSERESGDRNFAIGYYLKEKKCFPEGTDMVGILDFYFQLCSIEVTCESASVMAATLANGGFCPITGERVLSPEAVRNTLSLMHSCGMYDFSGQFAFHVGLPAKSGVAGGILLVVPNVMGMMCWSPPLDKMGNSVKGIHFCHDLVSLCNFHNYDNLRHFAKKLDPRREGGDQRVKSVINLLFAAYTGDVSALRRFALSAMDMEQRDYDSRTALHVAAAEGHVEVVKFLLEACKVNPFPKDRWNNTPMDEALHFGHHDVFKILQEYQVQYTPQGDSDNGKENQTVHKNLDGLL", "test": "Inhibition of human KGA using glutamine as substrate preincubated for 0.5 hrs followed by substrate addition and measured after 4 hrs by EZMTT reagent based assay"}, "[12]": {"biological_target": "Glutamate dehydrogenase 1, mitochondrial (Bos taurus) (UniProt P00366)", "sequence (P00366 whole entry)": "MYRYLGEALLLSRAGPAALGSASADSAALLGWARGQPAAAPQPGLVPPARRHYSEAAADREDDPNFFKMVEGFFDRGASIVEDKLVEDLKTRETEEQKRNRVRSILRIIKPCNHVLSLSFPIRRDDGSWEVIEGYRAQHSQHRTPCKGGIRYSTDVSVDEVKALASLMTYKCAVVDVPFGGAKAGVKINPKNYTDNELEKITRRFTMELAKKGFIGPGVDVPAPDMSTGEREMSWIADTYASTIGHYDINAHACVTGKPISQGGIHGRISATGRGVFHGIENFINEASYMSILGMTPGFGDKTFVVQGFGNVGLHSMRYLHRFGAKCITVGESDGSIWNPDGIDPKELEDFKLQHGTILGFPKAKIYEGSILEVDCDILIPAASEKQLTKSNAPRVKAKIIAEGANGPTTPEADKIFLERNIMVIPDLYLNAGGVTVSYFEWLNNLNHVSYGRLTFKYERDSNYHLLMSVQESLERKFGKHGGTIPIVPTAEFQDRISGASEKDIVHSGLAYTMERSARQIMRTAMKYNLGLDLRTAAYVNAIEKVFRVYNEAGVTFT", "test": "Inhibition of bovine GDH using glutamate as substrate preincubated for 0.5 hrs followed by substrate addition and further incubated for 1 hr in presence of NADP+ by EZMTT reagent based assay"}, "[13]": {"species_on_record": "Homo sapiens", "test": "Binding affinity to alanine residue of human KGA K320A mutant assessed as covalent bond formation"}, "[14]": {"biological_target": "T2, Glutaminase kidney isoform, mitochondrial (Homo sapiens) (UniProt O94925)", "T2 sequence (whole entry)": "T1 sequence (O94925 whole entry)", "test": "Covalent inhibition of wild type human KGA using glutamine as substrate at 10 uM preincubated for 0.5 hrs followed by substrate addition and measured after 4 hrs by EZMTT reagent based assay", "settings": "time 4.5 hrs", "how_it_was_run": "(§1)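 Human KGA, either wild-type or the K320A mutant, is pre-incubated with or without compound at 10 μM before the enzyme activity assay.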"}, "[15]": {"species_on_record": "Homo sapiens", "test": "Covalent inhibition of human KGA K320A mutant using glutamine as substrate at 10 uM preincubated for 0.5 hrs followed by substrate addition and measured after 4 hrs by EZMTT reagent based assay", "settings": "time 4.5 hrs", "how_it_was_run": "as §1"}, "[16]": {"biological_target": "T2, Glutaminase kidney isoform, mitochondrial (Homo sapiens)", "test": "Inhibition of biotinylated N-[6-[4-[5-[[2-(2-pyridyl)acetyl]amino]-1,3,4-thiadiazol-2-yl]butyl]pyridazin-3-yl]-2-[3-(trifluoromethoxy)phenyl]acetamide binding to wild type human KGA at >300 nM by biomolecular interaction assay"}, "[17]": {"species_on_record": "Homo sapiens", "test": "Inhibition of biotinylated N-[6-[4-[5-[[2-(2-pyridyl)acetyl]amino]-1,3,4-thiadiazol-2-yl]butyl]pyridazin-3-yl]-2-[3-(trifluoromethoxy)phenyl]acetamide binding to human KGA K320A mutant by biomolecular interaction assay", "settings": "dose 0-3 µM"}, "[18]": {"biological_target": "T1, Glutaminase kidney isoform, mitochondrial", "test": "Binding affinity to wild type human KGA assessed as covalent bond formation by measuring dissociation constant by biomolecular interaction assay"}, "[19]": {"test": "Stability of compound", "assay_type": "physicochemical"}}, "note": "The source made the active and inactive calls. The rule behind the calls is not given here."}
{"smiles": "O=C(/C=C/c1ccc2c(c1)OCO2)Nc1ccc(CCCCc2nnc(NC(=O)Cc3ccccn3)s2)nn1", "values": [{"measurement": "remaining at 2 h", "setting": "[1]", "result": 83, "unit": "%"}, {"measurement": "half-life", "setting": "[2]", "result": 3.37, "unit": "h"}, {"measurement": "clearance", "setting": "[3]", "result": 582, "unit": "mL/min/kg"}, {"measurement": "fold change (FC)", "setting": "[4]", "result": 3}, {"measurement": "fold change (FC)", "setting": "[5]", "result": 30}, {"measurement": "growth at 1 µM", "setting": "[6]", "result": 11.9, "unit": "%"}, {"measurement": "growth at 3 µM", "setting": "[7]", "result": 7.6, "unit": "%"}, {"measurement": "growth at 10 µM", "setting": "[8]", "result": 6.1, "unit": "%"}, {"measurement": "inhibition", "setting": "[9]", "result": "Dose-Dependent Effect"}, {"measurement": "Activity", "setting": "[10]", "result": "Active"}, {"measurement": "IC50", "setting": "[11]", "result": 28, "unit": "nM"}, {"measurement": "inhibition", "setting": "[12]", "result": "inactive"}, {"measurement": "Activity", "setting": "[13]", "result": "inactive"}, {"measurement": "inhibition", "setting": "[14]", "result": 100, "unit": "%"}, {"measurement": "inhibition", "setting": "[15]", "result": "inactive"}, {"measurement": "inhibition", "setting": "[16]", "result": "Active"}, {"measurement": "inhibition", "setting": "[17]", "result": "Dose-Dependent Effect"}, {"measurement": "Kd", "setting": "[18]", "result": "≤ 0.001", "unit": "nM"}, {"measurement": "Stability", "setting": "[19]", "result": "Stable"}]}
{"smiles": "O=c1ccc2ccccc2o1", "note": "[COUMARIN]", "values": [{"measurement": "remaining at 2 h", "setting": "[1]", "result": 61, "unit": "%"}]}
{"smiles": "C=CC(=O)Nc1ccc(CCCCc2nnc(NC(=O)Cc3ccccn3)s2)nn1", "values": [{"measurement": "inhibition", "setting": "[12]", "result": "inactive"}, {"measurement": "Stability", "setting": "[19]", "result": "Unstable"}]}
{"smiles": "C=CC(=O)Nc1ccc(CCCCc2nnc(NC(=O)Cc3cc4ccccc4n3C)s2)nn1", "values": [{"measurement": "inhibition", "setting": "[12]", "result": "inactive"}, {"measurement": "Stability", "setting": "[19]", "result": "Unstable"}]}
{"smiles": "O=C(Cc1cccc(OC(F)(F)F)c1)Nc1ccc(CCCCc2nnc(NC(=O)Cc3ccccn3)s2)nn1", "values": [{"measurement": "Activity", "setting": "[6]; time 2-24 hrs", "result": 19.1, "unit": "%"}, {"measurement": "Activity", "setting": "[7]; time 2-24 hrs", "result": 17, "unit": "%"}, {"measurement": "Activity", "setting": "[8]; time 2-24 hrs", "result": 14.1, "unit": "%"}, {"measurement": "inhibition", "setting": "[12]", "result": "inactive"}]}
{"smiles": "C=CC(=O)Nc1ccc(CCCCc2nnc(NC(=O)Cc3ccccn3)[se]2)nn1", "values": [{"measurement": "inhibition", "setting": "[12]", "result": "inactive"}, {"measurement": "Stability", "setting": "[19]", "result": "Unstable"}]}
{"smiles": "O=C(/C=C/c1cc(F)ccc1F)Nc1ccc(CCCCc2nnc(NC(=O)Cc3ccccn3)[se]2)nn1", "values": [{"measurement": "inhibition", "setting": "[12]", "result": "inactive"}, {"measurement": "Stability", "setting": "[19]", "result": "Unstable"}]}
{"smiles": "C=C(C(=O)Nc1ccc(CCCCc2nnc(NC(=O)Cc3ccccn3)[se]2)nn1)c1cccc(OC(F)(F)F)c1", "values": [{"measurement": "inhibition", "setting": "[12]", "result": "inactive"}, {"measurement": "Stability", "setting": "[19]", "result": "Unstable"}]}
{"smiles": "O=C(/C=C/c1ccc2c(c1)OCO2)Nc1ccc(CCCCc2nnc(NC(=O)Cc3ccccn3)[se]2)nn1", "values": [{"measurement": "remaining at 2 h", "setting": "[1]", "result": 74, "unit": "%"}, {"measurement": "half-life", "setting": "[2]", "result": 4.89, "unit": "h"}, {"measurement": "clearance", "setting": "[3]", "result": 327, "unit": "mL/min/kg"}, {"measurement": "growth at 1 µM", "setting": "[6]", "result": 14.3, "unit": "%"}, {"measurement": "growth at 3 µM", "setting": "[7]", "result": 6, "unit": "%"}, {"measurement": "growth at 10 µM", "setting": "[8]", "result": 6.3, "unit": "%"}, {"measurement": "inhibition", "setting": "[9]", "result": "Dose-Dependent Effect"}, {"measurement": "Activity", "setting": "[10]", "result": "Active"}, {"measurement": "IC50", "setting": "[11]", "result": 50, "unit": "nM"}, {"measurement": "inhibition", "setting": "[12]", "result": "inactive"}, {"measurement": "Activity", "setting": "[13]", "result": "inactive"}, {"measurement": "inhibition", "setting": "[14]", "result": 100, "unit": "%"}, {"measurement": "inhibition", "setting": "[15]", "result": "inactive"}, {"measurement": "inhibition", "setting": "[16]", "result": "Active"}, {"measurement": "inhibition", "setting": "[17]", "result": "Dose-Dependent Effect"}, {"measurement": "Kd", "setting": "[18]", "result": "≤ 0.001", "unit": "nM"}, {"measurement": "Stability", "setting": "[19]", "result": "Stable"}]}
